Compound activity deposited in PubChem by The Scripps Research Institute Molecular Screening Center.
TRPML3 agonist – activates the human TRPML3 channel; 220,000 tested, 0.29% active; HEK293 TRPML3-YFP, Fluo-8 calcium fluorescence; 100% = the carbachol control signal; Q8TDD5; activation, % at 3 µM;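 active = activation above its plate's cutoff, the mean activation of the plate's test wells plus 3 SD, cut at about 12% in these data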
Target sequence (Q8TDD5 whole entry, looked up): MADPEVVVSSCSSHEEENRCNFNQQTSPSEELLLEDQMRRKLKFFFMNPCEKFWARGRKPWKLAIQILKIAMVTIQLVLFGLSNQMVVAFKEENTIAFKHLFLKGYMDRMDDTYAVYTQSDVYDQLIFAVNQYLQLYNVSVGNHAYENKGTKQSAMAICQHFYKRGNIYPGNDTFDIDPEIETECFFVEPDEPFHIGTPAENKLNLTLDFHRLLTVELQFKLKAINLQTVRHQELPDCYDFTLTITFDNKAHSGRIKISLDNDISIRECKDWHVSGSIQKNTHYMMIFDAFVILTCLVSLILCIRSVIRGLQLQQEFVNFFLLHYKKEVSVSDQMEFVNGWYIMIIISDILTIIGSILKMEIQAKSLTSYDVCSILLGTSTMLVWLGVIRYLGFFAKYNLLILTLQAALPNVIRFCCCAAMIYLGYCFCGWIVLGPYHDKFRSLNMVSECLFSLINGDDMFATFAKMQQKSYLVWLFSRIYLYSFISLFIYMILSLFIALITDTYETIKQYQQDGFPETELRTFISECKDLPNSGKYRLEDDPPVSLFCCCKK
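system = HEK293 cells stably carrying human TRPML3-YFP | doses = one concentration, 3 µM nominal, 0.3% DMSO | timing = dye loading 1 h 37 °C then 30 min ambient, 125 s read | detection = Fluo-8 calcium dye fluorescence, ex 470-495, em 515-575 nm | benchmarks = high control carbachol 87 µM, low control DMSO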
OXTR ag – activates the human oxytocin receptor; activation, % at 3 µM; P30559; CHO-OTR cells, Fluo-8 calcium fluorescence; normalized: DMSO 0%, oxytocin 100%; 320,000 tested, 0.32% active;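 active = activation above the mean of all tested compounds plus 3 SD, cutoff set per screening run, cut at about 20% in these data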;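 note: peak over basal fluorescence ratio from a 100 s FLIPR kinetic read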
OXTR potentiate – potentiates the human oxytocin receptor response; P30559; CHO-OTR cells, Fluo-8 calcium fluorescence, potentiator mode; 0% = oxytocin EC15, 100% = EC100; activation, % at 3 µM; 320,000 tested, 0.061% active; AID 2445;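 active = activation above that plate's cutoff, the mean activation of tested compounds plus 3 SD, cut at about 6.6% in these data, passing the limit was not always enough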
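System: human OTR in CHO cells; Also added: sub-maximal oxytocin, roughly EC15; Timing: compound 6 min at room temperature before oxytocin, 100 s read; Technique: Fluo-8 intracellular calcium fluorescence, ex 470-495, em 515-575 nm; Controls: oxytocin EC15 low and EC100 high; Replication: singlicate.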
TRPN1 ag – zebrafish TRPN1 (NompC) channel agonism | HEK293 zebrafish TRPN1-YFP, Fluo-8 calcium fluorescence; 100% = response to 87 µM carbachol | activation, % at 3 µM | 220,000 tested, 0.18% active | AID 1424;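 active = activation above its plate's cutoff, the mean activation of test wells on that plate plus 3 SD, cut at about 19% in these data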
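System: zebrafish TRPN1-YFP in HEK293 cells / Dosing: 3 µM single point / Timing: dye loading 1 h at 37 °C, then 30 min room temperature / Signal: Fluo-8 calcium fluorescence, excitation 470-495 nm, emission 515-575 nm / Read-out basis: percent activation from peak over basal fluorescence ratio, control-normalized / Control set: high carbachol 87 µM, low DMSO alone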
V1R ag counter – counter-screen for oxytocin receptor agonists: human V1a receptor agonists; P37288; CHO-V1R cells, Fluo-8 calcium fluorescence, agonist mode; 0% DMSO, 100% 3 nM vasopressin; 320,000 tested, 0.25% active; AID 2797; activation, % at 3 µM;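 active = activation above the mean activation of all tested compounds plus 3 SD, per screening run, cut at about 20% in these data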;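 note: signal is peak over basal fluorescence ratio across a 100 second FLIPR read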
OXTR ag confirm – human OXTR agonism, confirmation. shares compounds with OXTR ag. CHO-OTR cells, Fluo-8 calcium fluorescence, agonist. activation, % at 3 µM. 390 tested, 20% active. AID 434963;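 active = mean activation above about 20% derived from the earlier single-dose screen, limit read from the data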;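 note: peak over minimum fluorescence ratio per well during a 100 second FLIPR read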
V1R ag counter 3x – counter-screen for oxytocin receptor agonists: V1a receptor agonists; shares compounds with OXTR ag; CHO-V1R cells, Fluo-8 calcium fluorescence, agonist; activation, % at 3 µM; 390 tested, 10% active; AID 434991;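 active = mean activation over triplicate exceeds the hit threshold set in the earlier primary screen, cut at about 20% in these data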;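 note: peak over basal fluorescence ratio within a 100 second read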
Of the large screens only hits and unclear results are named; the others gave an inactive call (follow-up assays come after a bar, where shown). Shown are actives, neighbours in structure and some others; about 0.55% of the full set was active somewhere.

O=C(/C=C/c1c[nH]c2ccccc12)c1cccc2ccccc12	none
CCOc1ccc(S(=O)(=O)N2CCC(C(=O)NCc3ccccc3CN3CCCC3)CC2)cc1	none (no result: TRPML3 agonist, TRPN1 ag)
Cc1cccc(C(=O)NC(=S)NNC(=O)Cc2ccccc2)c1	OXTR ag 25 | OXTR ag confirm 45 | V1R ag counter 3x 58
CCOC(=O)C1=NN(C(=O)c2ccc(OC)cc2)C(O)(c2ccc(Cl)cc2)C1 (stereo unspecified)	none
COc1ccc(C(CCN2CCCCC2)c2c(OC)cc(OC)c3c(-c4ccccc4)cc(=O)oc23)cc1 (stereo unspecified)	OXTR ag 21.2 (no result: TRPML3 agonist, TRPN1 ag) | OXTR ag confirm inactive | V1R ag counter 3x inactive
COc1ccc(C2NCCc3c2[nH]c2ccccc32)cc1COc1ccc(F)cc1 (stereo unspecified)	OXTR ag 24.0 | OXTR ag confirm 23.5 | V1R ag counter 3x inactive
Cc1cc(N2CCC(C)CC2)nc(SCC(=O)c2ccccc2)n1	none
COc1cccc2c1C(=O)c1c(O)c3c(c(O)c1C2=O)C[C@@](O)(C(=O)CO)C[C@@H]3O[C@H]1C[C@H](N)[C@@H](O)[C@H](C)O1	OXTR ag 23 (no result: TRPML3 agonist, TRPN1 ag) | OXTR ag confirm inactive | V1R ag counter 3x inactive
CC1CCCC(NC(=O)C2COc3ccccc3O2)C1C (stereo unspecified)	none (no result: TRPML3 agonist, TRPN1 ag)
COc1ccc(CCNC(=O)CCCN2C(=O)C(c3ccccc3)Oc3cccnc32)cc1OC (stereo unspecified)	OXTR ag 25 (no result: TRPML3 agonist, TRPN1 ag) | OXTR ag confirm inactive | V1R ag counter 3x inactive
O=C(NCC(c1ccco1)N1CCCCC1)c1ccc(S(=O)(=O)Nc2ccccc2)cc1 (stereo unspecified)	none (no result: TRPML3 agonist, TRPN1 ag)
CC(=O)Nc1ccc(/C(C)=N/Nc2nc(Nc3cccc4ccccc34)nc(N3CCOCC3)n2)cc1	OXTR ag 24.7 | OXTR ag confirm inactive | V1R ag counter 3x inactive
CN(C)/C=N/NC(=O)c1ccccc1Cl	none
Cc1ccc(Cl)cc1N1CCN(C(=O)C2CCN(S(=O)(=O)c3c(C)nn(C)c3C)CC2)CC1	OXTR ag 21 | OXTR ag confirm inactive | V1R ag counter 3x inactive
COc1ccc(/C=C2\CCc3ccccc3C2=O)cc1Cn1nc(C)cc1C	OXTR ag 23 | OXTR ag confirm inactive | V1R ag counter 3x inactive
O=C(/C=C/c1ccco1)OCC(=O)c1ccc(OC(F)F)cc1	none (no result: TRPML3 agonist, TRPN1 ag)
COc1cc(CNCCc2ccc(F)cc2)ccc1OCc1ccc(Cl)nc1	OXTR ag 22.2 | OXTR ag confirm inactive | V1R ag counter 3x inactive
NS(=O)(=O)c1ccc(CCNCc2cc(Cl)ccc2OCc2ccccc2)cc1	OXTR ag 22.0 (no result: TRPML3 agonist, TRPN1 ag) | OXTR ag confirm inactive | V1R ag counter 3x inactive
COc1cccc(CNCCc2c[nH]c3ccccc23)c1OCc1ccc(F)cc1	none
COc1ccc(C(=O)CSc2nnc(Cn3cnc4ccccc43)o2)cc1	OXTR ag 20 | OXTR ag confirm inactive | V1R ag counter 3x inactive
Cc1ccc(NS(=O)(=O)c2ccc(C(=O)NCC(c3ccco3)N3CCCCC3)cc2)cc1 (stereo unspecified)	OXTR ag 24 (no result: TRPML3 agonist, TRPN1 ag) | OXTR ag confirm 24 | V1R ag counter 3x inactive
O=C1CC(N(C(=O)c2ccco2)c2cccc(Cl)c2)C(=O)N1c1cccc(Cl)c1 (stereo unspecified)	none
CCN(CC)S(=O)(=O)c1ccc(C(=O)Nc2nnc(-c3ccco3)o2)cc1	none
O=C(Cc1cccs1)N(Cc1ccco1)C1(C(=O)NC2CCCC2)CCCCC1	OXTR ag 20.1 | OXTR ag confirm inactive | V1R ag counter 3x inactive
O=C(COC(=O)c1cc(S(=O)(=O)N2CCCC2)ccc1O)Nc1ccc(S(=O)(=O)N2CCOCC2)cc1	none
COc1ccc(OC)c(NC(=O)Cc2nn(C)c(=O)c3ccccc23)c1	OXTR ag 20.1 | OXTR ag confirm inactive | V1R ag counter 3x inactive
CC[C@]12c3[nH]c4ccccc4c3CCN1C(=O)C(CC(=O)NCCCN(C)C)C[C@@H]2C(=O)N1CCN(C(=O)C2CC2)CC1 (stereo partly specified)	none (no result: TRPML3 agonist, TRPN1 ag)
CCc1ccc(Nc2cc(=O)n(C3CCCCC3)c(=O)[nH]2)cc1	OXTR ag 24.7 | OXTR ag confirm 33.2 | V1R ag counter 3x 29.7
CC(NC(=O)c1ccc(Cl)c(S(=O)(=O)N2CCCCCC2)c1)c1cccnc1 (stereo unspecified)	none (no result: TRPML3 agonist, TRPN1 ag)
NS(=O)(=O)c1ccc(CCNCc2ccccc2OCc2ccc(Cl)cc2)cc1	OXTR ag 27.7 (no result: TRPML3 agonist, TRPN1 ag) | OXTR ag confirm inactive | V1R ag counter 3x inactive
CCOc1ccc(NS(=O)(=O)c2ccc(C(=O)NCC3(N(C)C)CCCCC3)cc2)cc1	OXTR ag 24 (no result: TRPML3 agonist, TRPN1 ag) | OXTR ag confirm inactive | V1R ag counter 3x inactive
Cc1cc(S(=O)(=O)Nc2ccc(C(=O)NCC3(N(C)C)CCCCC3)cc2)ccc1F	none (no result: TRPML3 agonist, TRPN1 ag)
N#C/C(=C\c1ccc(N2CCOCC2)o1)c1nc2ccccc2[nH]1	OXTR ag 43 | OXTR ag confirm 176 | V1R ag counter 3x 259
Clc1cccc2c1Sc1ccccc1CC2N1CCNCC1 (stereo unspecified)	OXTR ag 21.7 | OXTR ag confirm inactive | V1R ag counter 3x inactive
Oc1ccccc1CNc1cnc2ccccc2c1	OXTR ag 22.1 | OXTR ag confirm inactive | V1R ag counter 3x inactive
CC[C@H](C)[C@H]1O[C@]2(CC[C@@H]1C)C[C@@H]1C[C@@H](CC=C(C)[C@@H](O[C@H]3C[C@H](OC)[C@@H](O[C@H]4C[C@H](OC)[C@@H](O)[C@H](C)O4)[C@H](C)O3)[C@@H](C)C=CC=C3CO[C@@H]4[C@H](O)C(C)=C[C@@H](C(=O)O1)[C@]34O)O2	none (no result: TRPML3 agonist, TRPN1 ag)
CC(O)(CS(=O)(=O)Cc1ccccc1)c1ccccc1 (stereo unspecified)	none (no result: TRPML3 agonist, TRPN1 ag)
COc1ccc(CN2CCN(CC(O)Cn3c4ccccc4c4ccccc43)CC2)cc1 (stereo unspecified)	OXTR ag 24 | OXTR ag confirm inactive | V1R ag counter 3x inactive
COc1ccc(CNC(=O)c2cccnc2Sc2ccc(Cl)cc2)cc1	OXTR ag 22 | OXTR ag confirm inactive | V1R ag counter 3x inactive
COc1ccc(C2NCCc3c2[nH]c2ccccc32)cc1CN1CCc2cc(OC)c(OC)cc2C1C (stereo unspecified)	none (no result: OXTR ag, OXTR potentiate, V1R ag counter)
Cc1ccccc1COC(=O)CCCC1=NS(=O)(=O)c2ccccc2N1	OXTR ag 23.6 (no result: TRPML3 agonist, TRPN1 ag) | OXTR ag confirm inactive | V1R ag counter 3x inactive
O=C(O)CCNC(=O)/C(=C/C=C/c1ccccc1)NC(=O)c1ccccc1	none
O=C(C/C=N\OCc1ccc([N+](=O)[O-])cc1)Nc1ccccc1	none
COc1ccc(/C=N/NC(=O)c2nnn(-c3nonc3N)c2-c2cccs2)cc1OC	none (no result: TRPML3 agonist, TRPN1 ag)
Cn1cccc1P(=O)(c1cccn1C)c1cccn1C	OXTR ag 31 | OXTR ag confirm inactive | V1R ag counter 3x inactive
CN1CCN(S(=O)(=O)c2ccc(N(C)Cc3ccc(C(F)(F)F)cc3)c([N+](=O)[O-])c2)CC1	OXTR ag 20.3 (no result: TRPML3 agonist, TRPN1 ag) | OXTR ag confirm inactive | V1R ag counter 3x inactive
COc1ccccc1C(=O)NNC(=S)NC(=O)c1cc(OC)c(OC)c(OC)c1	OXTR ag 21.1 | OXTR ag confirm inactive | V1R ag counter 3x inactive
